From ChEMBL document CHEMBL2429732, “Aminopyrazole-Phenylalanine Based GPR142 Agonists: Discovery of Tool Compound and in Vivo Efficacy Studies” (ACS Med Chem Lett, 2013)
The source made the active and inactive calls. No cut-off for these calls is given here.

Assays:
[1] = target: T1, Probable G-protein coupled receptor 142 (Mus musculus) (UniProt Q7TQN9); assay: Agonist activity at mouse GPR142 relative to tryptophan
T1 sequence (whole entry): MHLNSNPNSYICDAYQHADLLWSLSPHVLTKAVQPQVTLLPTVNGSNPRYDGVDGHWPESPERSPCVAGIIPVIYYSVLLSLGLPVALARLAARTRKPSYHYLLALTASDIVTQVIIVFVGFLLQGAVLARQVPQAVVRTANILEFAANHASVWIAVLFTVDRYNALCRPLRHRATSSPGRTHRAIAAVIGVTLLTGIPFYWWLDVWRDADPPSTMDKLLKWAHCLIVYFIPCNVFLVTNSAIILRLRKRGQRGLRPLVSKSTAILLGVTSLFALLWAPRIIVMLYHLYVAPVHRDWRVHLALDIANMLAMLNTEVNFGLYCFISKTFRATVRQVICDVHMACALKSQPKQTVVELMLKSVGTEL
Procedure, shortened: (§1)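 Inositol phosphate accumulation in HEK293 cells transfected with mouse or cynomolgus monkey receptor plasmid, tritiated inositol labelling, compounds in HBSS/0.01% BSA plus 10 mM LiCl, 37 °C for 1 h, SPA scintillation read-out; maximal efficacy expressed relative to tryptophan response.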

[2] = Metabolic stability in rat liver microsomes assessed as compound remaining at 1 uM after 30 mins; type: ADME, Microsome; conditions: read-out: Stability
[3] = Bioavailability in cynomolgus monkey at 2 mg/kg, sc; type: ADME, organism-based, Macaca fascicularis; conditions: in vivo
[4] = Oral bioavailability in cynomolgus monkey at 10 mg/kg; type: ADME, organism-based, Macaca fascicularis; conditions: in vivo
Procedure, shortened: (§2)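 Oral dosing used the ethyl ester prodrug. All pharmacokinetic calculations were based on the parent free acid in plasma.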

[5] = Cmax in rat at 2 mg/kg, sc; type: ADME, organism-based; design: dose 2 mg/kg, route subcutaneous; conditions: in vivo
[6] = Fraction unbound in cynomolgus monkey plasma; type: ADME, cell-free, Macaca fascicularis
[7] = Bioavailability in rat at 2 mg/kg, sc; type: ADME, organism-based; conditions: in vivo
[8] = Clearance in rat at 0.5 mg/kg, iv; type: ADME, organism-based; design: dose 0.5 mg/kg, route intravenous; conditions: in vivo
[9] = tested on: Mus musculus; assay: Antidiabetic activity in wild type mouse assessed as reduction of plasma glucose AUC at 10 mg/kg, sc administered 15 mins before glucose challenge measured up to 90 mins; design: scale not given: the % may be the effect or the level left; conditions: route subcutaneous
[10] = target: T2, Probable G-protein coupled receptor 142 (Homo sapiens, UniProt Q7Z601); assay: Agonist activity at human GPR142 expressed in HEK293 cells assessed as inositol phosphate accumulation using [3H]-inositol after 1 hr by scintillation counting; type: functional, cell-based
T2 sequence (Q7Z601 whole entry): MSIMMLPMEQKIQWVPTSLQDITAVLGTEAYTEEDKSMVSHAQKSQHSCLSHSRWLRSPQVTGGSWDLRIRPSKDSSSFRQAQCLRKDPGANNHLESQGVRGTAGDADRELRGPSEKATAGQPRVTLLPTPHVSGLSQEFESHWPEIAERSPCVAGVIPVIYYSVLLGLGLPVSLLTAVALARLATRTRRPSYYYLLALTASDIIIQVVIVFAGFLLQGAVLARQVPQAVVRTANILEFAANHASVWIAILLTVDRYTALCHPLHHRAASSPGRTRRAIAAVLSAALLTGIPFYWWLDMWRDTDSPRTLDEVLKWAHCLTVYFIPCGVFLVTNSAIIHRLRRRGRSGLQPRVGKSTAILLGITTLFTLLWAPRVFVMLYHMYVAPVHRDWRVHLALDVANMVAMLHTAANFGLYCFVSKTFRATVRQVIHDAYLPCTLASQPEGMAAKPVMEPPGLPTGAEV

[11] = Fraction unbound in rat plasma; type: ADME, cell-free
[12] = target: T3, Probable G-protein coupled receptor 142 (Mus musculus, UniProt Q7TQN9); assay: Agonist activity at mouse GPR142
T3 sequence (Q7TQN9 whole entry): T1 sequence (whole entry)
Procedure, shortened: (§3)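 HEK293 cells, plated at 25 000/well, were transiently transfected with 100 ng receptor plasmid per well. They were labelled overnight with 1.0 μCi/mL tritiated inositol in inositol-free DMEM/10% dialyzed FCS. Cells were then exposed to graded compound levels in HBSS/0.01% BSA with 10 mM LiCl for 1 h at 37 °C. Cells were lysed in cold 20 mM formic acid (5 h, 4 °C), and IP was captured on yttrium silicate SPA beads and read by scintillation counting. EC50 is the mean of three runs.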

[13] = Oral bioavailability in rat at 2 mg/kg; type: ADME, organism-based; conditions: in vivo; procedure, shortened: as §2
[14] = Fraction unbound in human plasma; type: ADME, cell-free
[15] = Tmax in rat at 2 mg/kg, po; type: ADME, organism-based; design: dose 2 mg/kg, route oral; conditions: in vivo; procedure, shortened: as §2
[16] = Tmax in cynomolgus monkey at 2 mg/kg, sc; type: ADME, organism-based, Macaca fascicularis; design: dose 2 mg/kg, route subcutaneous; conditions: in vivo
[17] = target: T1, Probable G-protein coupled receptor 142 (Mus musculus); assay: Ex vivo agonist activity at GPR142 in wild type mouse islets assessed as stimulation of insulin secretion at 3 to 10 uM by ELISA in presence of glucose
Procedure, shortened: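 Islets from wild-type and GPR142 knockout mice incubated with compound at 3.0 and 10.0 μM in presence of 16.7 mM glucose; insulin secretion measured.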

[18] = Volume of distribution at steady state in cynomolgus monkey at 0.5 mg/kg, iv; type: ADME, organism-based, Macaca fascicularis; design: dose 0.5 mg/kg, route intravenous; conditions: in vivo, read-out: Vdss
[19] = Cmax in cynomolgus monkey at 10 mg/kg, po; type: ADME, organism-based, Macaca fascicularis; design: dose 10 mg/kg, route oral; conditions: in vivo; procedure, shortened: as §2
[20] = target: Cytochrome P450 3A4 (Homo sapiens, UniProt P08684); assay: Inhibition of CYP3A4 (unknown origin); type: ADME
Cytochrome P450 3A4, sequence (P08684 whole entry): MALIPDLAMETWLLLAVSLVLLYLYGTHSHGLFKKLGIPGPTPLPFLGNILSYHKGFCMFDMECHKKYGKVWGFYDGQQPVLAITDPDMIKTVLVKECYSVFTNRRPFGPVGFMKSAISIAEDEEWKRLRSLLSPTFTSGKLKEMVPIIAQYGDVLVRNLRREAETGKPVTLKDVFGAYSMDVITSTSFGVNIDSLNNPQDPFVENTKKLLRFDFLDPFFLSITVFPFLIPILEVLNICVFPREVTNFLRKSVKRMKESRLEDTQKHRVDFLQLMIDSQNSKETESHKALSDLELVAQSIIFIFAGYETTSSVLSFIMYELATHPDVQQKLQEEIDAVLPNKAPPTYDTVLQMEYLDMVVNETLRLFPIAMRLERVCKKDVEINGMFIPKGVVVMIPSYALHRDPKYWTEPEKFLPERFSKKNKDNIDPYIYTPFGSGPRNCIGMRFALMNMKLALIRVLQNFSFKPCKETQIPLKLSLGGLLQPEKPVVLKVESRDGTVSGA

[21] = target: Cytochrome P450 2D6 (Homo sapiens, UniProt P10635); assay: Inhibition of CYP2D6 (unknown origin); type: ADME
Cytochrome P450 2D6, sequence (P10635 whole entry): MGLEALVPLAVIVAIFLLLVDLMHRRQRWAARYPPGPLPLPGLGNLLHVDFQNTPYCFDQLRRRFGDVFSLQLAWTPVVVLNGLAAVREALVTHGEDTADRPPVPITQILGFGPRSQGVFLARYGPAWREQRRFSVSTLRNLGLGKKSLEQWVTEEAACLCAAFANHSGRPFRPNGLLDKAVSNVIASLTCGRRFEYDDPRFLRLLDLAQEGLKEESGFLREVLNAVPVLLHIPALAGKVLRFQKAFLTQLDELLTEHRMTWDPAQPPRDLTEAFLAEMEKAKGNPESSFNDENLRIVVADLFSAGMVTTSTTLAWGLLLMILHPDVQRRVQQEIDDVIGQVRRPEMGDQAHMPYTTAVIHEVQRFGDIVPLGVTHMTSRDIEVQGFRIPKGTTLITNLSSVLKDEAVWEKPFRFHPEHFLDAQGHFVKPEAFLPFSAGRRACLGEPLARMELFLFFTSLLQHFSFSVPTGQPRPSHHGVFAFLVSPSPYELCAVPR

[22] = Half life in cynomolgus monkey at 0.5 mg/kg, iv; type: ADME, organism-based, Macaca fascicularis; design: dose 0.5 mg/kg, route intravenous; conditions: in vivo
[23] = species on record: Macaca fascicularis; assay: Agonist activity at cynomolgus monkey GPR142 relative to tryptophan; procedure, shortened: as §1
[24] = Clearance in cynomolgus monkey at 0.5 mg/kg, iv; type: ADME, organism-based, Macaca fascicularis; design: dose 0.5 mg/kg, route intravenous; conditions: in vivo
[25] = tested on: Mus musculus; assay: Antidiabetic activity in mouse bearing human islets assessed as reduction of plasma glucose AUC at 10 mg/kg, sc administered 15 mins before glucose challenge measured up to 90 mins; design: scale not given: the % may be the effect or the level left; conditions: route subcutaneous
[26] = Cmax in cynomolgus monkey at 2 mg/kg, sc; type: ADME, organism-based, Macaca fascicularis; design: dose 2 mg/kg, route subcutaneous; conditions: in vivo
[27] = Volume of distribution at steady state in rat at 0.5 mg/kg, iv; type: ADME, organism-based; design: dose 0.5 mg/kg, route intravenous; conditions: in vivo, read-out: Vdss
[28] = Agonist activity at cynomolgus monkey GPR142; design: species or system Macaca fascicularis; procedure, shortened: as §3
[29] = Permeability across human Caco2 cells; type: ADME, cell-based; conditions: Caco-2, read-out: permeability
[30] = Metabolic stability in human liver microsomes assessed as compound remaining at 1 uM after 30 mins; type: ADME, Microsome; conditions: read-out: Stability
Procedure, shortened: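 Compound at 1.0 μM was incubated for 30 min in human liver microsomes; percentage of intact compound remaining was determined.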

[31] = Cmax in rat at 2 mg/kg, po; type: ADME, organism-based; design: dose 2 mg/kg, route oral; conditions: in vivo; procedure, shortened: as §2
[32] = species on record: Mus musculus; assay: Induction of insulin secretion in GPR142-deficient mouse islets at 3 to 10 uM by ELISA in presence of glucose; type: functional
Procedure, shortened: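 Islets isolated from wild-type and GPR142 knockout mice were incubated with test agent at 3.0 and 10.0 μM in the presence of 16.7 mM glucose, and insulin secretion was measured.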

[33] = target: Voltage-gated inwardly rectifying potassium channel KCNH2 (Homo sapiens, UniProt Q12809); assay: Inhibition of human ERG by patch clamp assay
Voltage-gated inwardly rectifying potassium channel KCNH2, sequence (Q12809 whole entry): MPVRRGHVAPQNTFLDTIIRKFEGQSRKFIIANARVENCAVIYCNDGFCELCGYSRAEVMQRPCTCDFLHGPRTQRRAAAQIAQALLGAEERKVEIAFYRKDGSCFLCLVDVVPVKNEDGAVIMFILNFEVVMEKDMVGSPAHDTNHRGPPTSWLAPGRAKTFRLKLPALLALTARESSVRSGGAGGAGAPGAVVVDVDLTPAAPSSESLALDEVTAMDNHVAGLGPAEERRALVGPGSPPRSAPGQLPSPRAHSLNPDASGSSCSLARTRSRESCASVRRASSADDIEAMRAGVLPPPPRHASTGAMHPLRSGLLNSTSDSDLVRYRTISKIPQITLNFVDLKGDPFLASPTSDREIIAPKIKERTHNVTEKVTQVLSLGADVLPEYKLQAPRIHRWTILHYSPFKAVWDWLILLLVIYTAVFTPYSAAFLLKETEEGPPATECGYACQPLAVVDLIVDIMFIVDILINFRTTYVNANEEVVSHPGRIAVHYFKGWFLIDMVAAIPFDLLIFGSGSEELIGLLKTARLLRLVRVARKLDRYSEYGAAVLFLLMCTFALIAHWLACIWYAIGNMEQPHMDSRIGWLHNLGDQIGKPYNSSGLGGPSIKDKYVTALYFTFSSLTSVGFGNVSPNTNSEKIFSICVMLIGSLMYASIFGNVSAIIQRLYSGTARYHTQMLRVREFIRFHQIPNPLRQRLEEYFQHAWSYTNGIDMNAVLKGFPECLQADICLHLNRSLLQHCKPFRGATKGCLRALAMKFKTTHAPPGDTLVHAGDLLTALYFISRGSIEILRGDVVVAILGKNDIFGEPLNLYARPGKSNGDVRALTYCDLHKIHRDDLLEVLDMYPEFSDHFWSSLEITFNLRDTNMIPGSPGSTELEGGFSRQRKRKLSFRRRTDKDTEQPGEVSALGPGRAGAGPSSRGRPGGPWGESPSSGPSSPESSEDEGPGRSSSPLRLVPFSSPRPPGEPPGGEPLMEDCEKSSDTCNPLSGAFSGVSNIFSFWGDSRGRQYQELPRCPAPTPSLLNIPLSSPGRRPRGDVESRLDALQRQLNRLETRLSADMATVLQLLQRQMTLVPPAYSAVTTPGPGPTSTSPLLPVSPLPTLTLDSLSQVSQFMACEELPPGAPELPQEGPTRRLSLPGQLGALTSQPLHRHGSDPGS

[34] = Tmax in cynomolgus monkey at 10 mg/kg, po; type: ADME, organism-based, Macaca fascicularis; design: dose 10 mg/kg, route oral; conditions: in vivo; procedure, shortened: as §2
[35] = target: T4, Nuclear receptor subfamily 1 group I member 2 (Homo sapiens, UniProt O75469); assay: Induction of human PXR activity
T4 sequence (O75469 whole entry): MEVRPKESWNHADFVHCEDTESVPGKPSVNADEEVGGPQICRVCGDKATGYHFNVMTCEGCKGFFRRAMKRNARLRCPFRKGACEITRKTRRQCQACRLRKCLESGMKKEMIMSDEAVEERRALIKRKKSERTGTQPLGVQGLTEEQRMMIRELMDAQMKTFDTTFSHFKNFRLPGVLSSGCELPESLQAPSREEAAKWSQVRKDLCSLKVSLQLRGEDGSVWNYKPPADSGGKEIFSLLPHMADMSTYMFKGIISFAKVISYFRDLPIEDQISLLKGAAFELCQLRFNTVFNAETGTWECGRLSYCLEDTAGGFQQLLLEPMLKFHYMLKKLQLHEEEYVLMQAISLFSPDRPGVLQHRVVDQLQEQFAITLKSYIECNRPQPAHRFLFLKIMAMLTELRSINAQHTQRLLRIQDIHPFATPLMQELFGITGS

[36] = Tmax in rat at 2 mg/kg, sc; type: ADME, organism-based; design: dose 2 mg/kg, route subcutaneous; conditions: in vivo
[37] = Half life in rat at 0.5 mg/kg, iv; type: ADME, organism-based; design: dose 0.5 mg/kg, route intravenous; conditions: in vivo

Compound: Cn1nc(-c2ccncc2)cc1NC(=O)[C@H](Cc1ccccc1)NCC(=O)O
- Emax [1]: 73%
- remaining at 0.5 h, 1 µM [2]: > 90%
- bioavailability [3]: 100%
- bioavailability [4]: 6%
- Cmax [5]: 7.5 µM
- fraction unbound [6]: 0.1
- bioavailability [7]: 81%
- clearance [8]: 0.15 L/h/kg
- Activity [9]: -25%
- EC50 [10]: 0.052 µM
- fraction unbound [11]: 0.01
- EC50 [12]: 0.031 µM
- bioavailability [13]: 3%
- fraction unbound [14]: 0.16
- Tmax [15]: 0.83 h
- Tmax [16]: 0.5 h
- Activity [17]: Active
- Vd [18]: 0.33 L/kg
- Cmax [19]: 0.4 µM
- IC50 [20]: > 30 µM
- IC50 [21]: > 30 µM
- half-life [22]: 2.3 h
- Emax [23]: 79%
- clearance [24]: 0.44 L/h/kg
- Activity [25]: -28%
- Cmax [26]: 6.3 µM
- Vd [27]: 0.29 L/kg
- EC50 [28]: 0.079 µM
- Papp [29]: 9 nm/s
- remaining at 0.5 h, 1 µM [30]: > 90%
- Cmax [31]: 0.17 µM
- Activity [32]: inactive
- IC50 [33]: > 30 µM
- Tmax [34]: 4 h
- Activity [35]: Not Active
- Tmax [36]: 0.38 h
- half-life [37]: 4.1 h
